Data published in ChEMBL document CHEMBL4138242, “Synthesis and antibacterial evaluation of novel cationic chalcone derivatives possessing broad spectrum antibacterial activity” (Eur J Med Chem, 2018).
Calls of active or inactive are those of the source. No cut-off for these calls is given here.

Tests used:
Staphylococcus aureus [1] = assay: Antibacterial activity against methicillin-resistant Staphylococcus aureus clinical isolate 1-may after 16 to 20 hrs by broth microdilution method; type: functional
In short: (§1)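 CLSI broth microdilution in Mueller-Hinton broth. A 4-6 h culture was diluted to about 10⁶ CFU/mL and mixed 1:1 with compound dilutions prepared at 256 to 0.5 µg/mL from aqueous stocks. Plates were incubated at 37 °C for 16-20 h and read visually for MIC. Each concentration was run in duplicate, and the experiment was repeated at least twice. Vancomycin and meropenem were comparators.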

Escherichia coli [2] = assay: Antibacterial activity against drug-resistant NDM1 producing Escherichia coli clinical isolate EA-14-61 after 16 to 20 hrs by broth microdilution method; type: functional; in short: as §1
Escherichia coli [3] = assay: Antibacterial activity against drug-resistant NDM1 producing Escherichia coli clinical isolate EC-13-49 after 16 to 20 hrs by broth microdilution method; type: functional; in short: as §1
Escherichia coli [4] = assay: Antibacterial activity against drug-resistant NDM1 producing Escherichia coli clinical isolate CF-15-61 after 16 to 20 hrs by broth microdilution method; type: functional; in short: as §1
Klebsiella pneumoniae [5] = assay: Antibacterial activity against drug-resistant carbapenemase producing Klebsiella pneumoniae clinical isolate KP-14-4 after 16 to 20 hrs by broth microdilution method; type: functional; in short: as §1
Staphylococcus aureus [6] = assay: Antibacterial activity against methicillin-resistant Staphylococcus aureus clinical isolate 1104060 after 16 to 20 hrs by broth microdilution method; type: functional; in short: as §1
Escherichia coli [7] = assay: Antibacterial activity against drug-resistant NDM1 producing Escherichia coli clinical isolate Ecl-13-62 after 16 to 20 hrs by broth microdilution method; type: functional; in short: as §1
Klebsiella pneumoniae [8] = assay: Antibacterial activity against drug-resistant carbapenemase producing Klebsiella pneumoniae clinical isolate KP-14-5 after 16 to 20 hrs by broth microdilution method; type: functional; in short: as §1
Escherichia coli [9] = assay: Induction of cytoplasmic membrane depolarization in Escherichia coli ATCC 25922 at 10 to 20 ug/ml measured every 2 mins for 12 mins by DiSC35 dye-based fluorescence assay; type: functional, organism-based
In short: (§2)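 Mid-log cells (~10⁸ CFU/mL) were suspended in PBS (S. aureus) or HEPES/glucose/KCl with EDTA (E. coli). They were preloaded with DiSC3(5) for 30 min (S. aureus) or 40 min (E. coli), and baseline fluorescence was read for 8 min. Compound was added to 20 µg/mL final, and fluorescence (ex 622/em 670 nm) was read every 2 min for 12 min. Water served as control.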

Staphylococcus aureus [10] = assay: Antibacterial activity against methicillin-resistant Staphylococcus aureus clinical isolate 0831010 after 16 to 20 hrs by broth microdilution method; type: functional; in short: as §1
Klebsiella pneumoniae [11] = assay: Antibacterial activity against drug-resistant carbapenemase producing Klebsiella pneumoniae clinical isolate KP-14-2 after 16 to 20 hrs by broth microdilution method; type: functional; in short: as §1
Enterococcus faecalis = assay: Antibacterial activity against Enterococcus faecalis ATCC 29212 after 16 to 20 hrs by broth microdilution method; type: functional
In short: (§3)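 Broth microdilution per CLSI. Bacteria grown 4-6 h (about 10⁸ CFU/mL), then diluted to about 10⁶ CFU/mL. Medium: Mueller-Hinton broth, except Luria-Bertani broth for E. coli. Compounds in sterile water, twofold series 256-0.5 µg/mL, mixed 1:1 with inoculum, 37 °C for 16-20 h. MIC is the lowest concentration without visible growth. Duplicate wells; experiment repeated at least twice.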

Klebsiella pneumoniae [12] = assay: Antibacterial activity against drug-resistant carbapenemase producing Klebsiella pneumoniae clinical isolate KP-14-18 after 16 to 20 hrs by broth microdilution method; type: functional; in short: as §1
Staphylococcus aureus [13] = assay: Antibacterial activity against methicillin-resistant Staphylococcus aureus clinical isolate 20131012632sau after 16 to 20 hrs by broth microdilution method; type: functional; in short: as §1
Staphylococcus aureus [14] = assay: Antibacterial activity against methicillin-resistant Staphylococcus aureus clinical isolate 0906202 after 16 to 20 hrs by broth microdilution method; type: functional; in short: as §1
Staphylococcus aureus [15] = assay: Induction of cytoplasmic membrane depolarization in Staphylococcus aureus ATCC 29213 at 10 to 20 ug/ml measured every 2 mins for 12 mins by DiSC35 dye-based fluorescence assay; type: functional, organism-based; in short: as §2
Staphylococcus aureus [16] = assay: Antibacterial activity against methicillin-resistant Staphylococcus aureus clinical isolate 20130911034sau after 16 to 20 hrs by broth microdilution method; type: functional; in short: as §1
Escherichia coli [17] = assay: Antibacterial activity against drug-resistant NDM1 producing Escherichia coli clinical isolate SM-15-84 after 16 to 20 hrs by broth microdilution method; type: functional; in short: as §1
Klebsiella pneumoniae [18] = assay: Antibacterial activity against drug-resistant carbapenemase producing Klebsiella pneumoniae clinical isolate EC-13-23 after 16 to 20 hrs by broth microdilution method; type: functional; in short: as §1
Escherichia coli [19] = assay: Induction of inner membrane permeabilization in Escherichia coli ATCC 25922 at 10 to 20 ug/ml measured every 2 mins for 12 mins by propidium iodide staining-based fluorescence assay; type: functional, organism-based
In short: (§4)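 Mid-log cells (~10⁸ CFU/mL) were suspended in PBS (S. aureus) or HEPES/glucose/KCl (E. coli). They were preincubated with propidium iodide for 30 min (S. aureus) or 40 min (E. coli), and baseline fluorescence was read for 8 min. Compound was added to 20 µg/mL final, and fluorescence (ex 535/em 617 nm) was read every 2 min for 12 min.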

Staphylococcus aureus [20] = assay: Antibacterial activity against methicillin-resistant Staphylococcus aureus clinical isolate 1207007 after 16 to 20 hrs by broth microdilution method; type: functional; in short: as §1
Staphylococcus aureus [21] = assay: Antibacterial activity against methicillin-resistant Staphylococcus aureus clinical isolate 1105183 cono7 after 16 to 20 hrs by broth microdilution method; type: functional; in short: as §1
[22] = Hemolytic activity in sheep RBC after 1 hr; type: ADME, cell-based, Ovis aries, Erythrocyte; details: sheep red blood cells (erythrocytes)
In short: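 Sheep red blood cells (150 µL suspension) mixed with 50 µL of compound dilutions (5120-10 µg/mL), 1 h at 37 °C, then centrifuged. Supernatant read at 540 nm. Percent hemolysis calculated relative to RBC-only control (0%) and 0.1% Triton X-100 (100%).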

Staphylococcus aureus [23] = assay: Antibacterial activity against Staphylococcus aureus ATCC 29213 after 16 to 20 hrs by broth microdilution method; type: functional; in short: as §3
Escherichia coli [24] = assay: Antibacterial activity against drug-resistant NDM1 producing Escherichia coli clinical isolate Ecl-14-56 after 16 to 20 hrs by broth microdilution method; type: functional; in short: as §1
Klebsiella pneumoniae [25] = assay: Antibacterial activity against drug-resistant carbapenemase producing Klebsiella pneumoniae clinical isolate KP-14-3 after 16 to 20 hrs by broth microdilution method; type: functional; in short: as §1
Escherichia coli [26] = assay: Antibacterial activity against drug-resistant NDM1 producing Escherichia coli clinical isolate 1460 after 16 to 20 hrs by broth microdilution method; type: functional; in short: as §1
Escherichia coli [27] = assay: Antibacterial activity against drug-resistant NDM1 producing Escherichia coli clinical isolate EC-14-54 after 16 to 20 hrs by broth microdilution method; type: functional; in short: as §1
Escherichia coli [28] = assay: Antibacterial activity against drug-resistant NDM1 producing Escherichia coli clinical isolate Ecl-14-59 after 16 to 20 hrs by broth microdilution method; type: functional; in short: as §1
Klebsiella pneumoniae [29] = assay: Antibacterial activity against drug-resistant carbapenemase producing Klebsiella pneumoniae clinical isolate KP-13-45 after 16 to 20 hrs by broth microdilution method; type: functional; in short: as §1
Escherichia coli [30] = assay: Antibacterial activity against drug-resistant NDM1 producing Escherichia coli clinical isolate CF-13-61 after 16 to 20 hrs by broth microdilution method; type: functional; in short: as §1
Escherichia coli [31] = assay: Antibacterial activity against drug-resistant NDM1 producing Escherichia coli clinical isolate Ecl-14-58 after 16 to 20 hrs by broth microdilution method; type: functional; in short: as §1
Escherichia coli [32] = assay: Antibacterial activity against drug-resistant NDM1 producing Escherichia coli clinical isolate KP-13-58 after 16 to 20 hrs by broth microdilution method; type: functional; in short: as §1
Klebsiella pneumoniae [33] = assay: Antibacterial activity against drug-resistant carbapenemase producing Klebsiella pneumoniae clinical isolate KP-13-55 after 16 to 20 hrs by broth microdilution method; type: functional; in short: as §1
Salmonella enterica = assay: Antibacterial activity against Salmonella enterica ATCC 13076 after 16 to 20 hrs by broth microdilution method; type: functional; in short: as §3
Klebsiella pneumoniae [34] = assay: Antibacterial activity against drug-resistant carbapenemase producing Klebsiella pneumoniae clinical isolate KP-14-8 after 16 to 20 hrs by broth microdilution method; type: functional; in short: as §1
Staphylococcus aureus [35] = assay: Antibacterial activity against methicillin-resistant Staphylococcus aureus clinical isolate 1208143 after 16 to 20 hrs by broth microdilution method; type: functional; in short: as §1
Klebsiella pneumoniae [36] = assay: Antibacterial activity against drug-resistant carbapenemase producing Klebsiella pneumoniae clinical isolate KP-14-45 after 16 to 20 hrs by broth microdilution method; type: functional; in short: as §1
Escherichia coli [37] = assay: Antibacterial activity against Escherichia coli ATCC 25922 after 16 to 20 hrs by broth microdilution method; type: functional; in short: as §3
Staphylococcus aureus [38] = assay: Induction of inner membrane permeabilization in Staphylococcus aureus ATCC 29213 at 10 to 20 ug/ml measured every 2 mins for 12 mins by propidium iodide staining-based fluorescence assay; type: functional, organism-based; in short: as §4
Klebsiella pneumoniae [39] = assay: Antibacterial activity against drug-resistant carbapenemase producing Klebsiella pneumoniae clinical isolate KP-14-1 after 16 to 20 hrs by broth microdilution method; type: functional; in short: as §1
Klebsiella pneumoniae [40] = assay: Antibacterial activity against drug-resistant carbapenemase producing Klebsiella pneumoniae clinical isolate KP-13-54 after 16 to 20 hrs by broth microdilution method; type: functional; in short: as §1

## CCCCCCCC[N+](C)(C)CC(=O)Nc1ccc(C(=O)/C=C/c2ccc(OC)cc2)cc1.[Cl-]
Staphylococcus aureus [1]
  MIC: 1 µg/mL
Escherichia coli [2]
  MIC: 8 µg/mL
Escherichia coli [3]
  MIC: 4 µg/mL
Escherichia coli [4]
  MIC: 8 µg/mL
Klebsiella pneumoniae [5]
  MIC: 4 µg/mL
Staphylococcus aureus [6]
  MIC: 8 µg/mL
Escherichia coli [7]
  MIC: 8 µg/mL
Klebsiella pneumoniae [8]
  MIC: 8 µg/mL
Escherichia coli [9]
  Activity: Active
Staphylococcus aureus [10]
  MIC: 0.5 µg/mL
Klebsiella pneumoniae [11]
  MIC: 2 µg/mL
Enterococcus faecalis
  MIC: 2 µg/mL
Klebsiella pneumoniae [12]
  MIC: 16 µg/mL
Staphylococcus aureus [13]
  MIC: 4 µg/mL
Staphylococcus aureus [14]
  MIC: 1 µg/mL
Staphylococcus aureus [15]
  Activity: Active
Staphylococcus aureus [16]
  MIC: 1 µg/mL
Escherichia coli [17]
  MIC: 16 µg/mL
Klebsiella pneumoniae [18]
  MIC: 8 µg/mL
Escherichia coli [19]
  Activity: Active
Staphylococcus aureus [20]
  MIC: 0.5 µg/mL
Staphylococcus aureus [21]
  MIC: 1 µg/mL
[22]
  HC50 at 1 h: 124 µg/mL
Staphylococcus aureus [23]
  MIC: 1 µg/mL
Escherichia coli [24]
  MIC: 8 µg/mL
Klebsiella pneumoniae [25]
  MIC: 8 µg/mL
Escherichia coli [26]
  MIC: 8 µg/mL
Escherichia coli [27]
  MIC: 4 µg/mL
Escherichia coli [28]
  MIC: 8 µg/mL
Klebsiella pneumoniae [29]
  MIC: 8 µg/mL
Escherichia coli [30]
  MIC: 32 µg/mL
Escherichia coli [31]
  MIC: 8 µg/mL
Escherichia coli [32]
  MIC: 1 µg/mL
Klebsiella pneumoniae [33]
  MIC: 16 µg/mL
Salmonella enterica
  MIC: 4 µg/mL
Klebsiella pneumoniae [34]
  MIC: 8 µg/mL
Staphylococcus aureus [35]
  MIC: 1 µg/mL
Klebsiella pneumoniae [36]
  MIC: 16 µg/mL
Escherichia coli [37]
  MIC: 4 µg/mL
Staphylococcus aureus [38]
  Activity: Active
Klebsiella pneumoniae [39]
  MIC: 8 µg/mL
Klebsiella pneumoniae [40]
  MIC: 8 µg/mL
